Published values of several laboratories.
Lines come from different studies, so protocols differ.
Target: Ribosomal protein S6 kinase beta-1 (RPS6KB1, Homo sapiens, UniProt P23443)

CN(c1nccc(-c2cnn3ncccc23)n1)C1CC1  remaining binding (binding; 1 µM): 100%
N#CC1(c2ccccn2)CCN(Cc2cc(C(=O)N3CCCC3)c(=O)n3ccccc23)CC1  remaining binding (binding, competition with immobilised ligand; 1 µM): 34%
Nc1ncc2c(n1)-c1c([nH]c3ccc(C#CC4CC4)cc13)CCCC2  remaining binding (binding, competition with immobilised ligand; 1 µM): 72%
CCCOc1ccc([C@H]2[C@H](C(=O)O)[C@@H](c3ccc4c(c3)OCO4)CN2CC(=O)Nc2c(CC)cccc2CC)cc1  remaining binding (cell-free assay, competition with immobilised ligand; 1 µM): 76%
Cc1cnc(Nc2ccc(C(=O)N3CCC(N4CCCC4)CC3)cc2)nc1-c1cc2ccccc2s1  remaining binding (binding, competition with immobilised ligand; 1 µM): 36%
N[C@@H]1CCN(c2nccc(-c3cnn4ncccc34)n2)C1  remaining binding (binding; 1 µM): 100%
Cc1c(C(=O)O)cc(-c2ccc(C3CCNCC3)cc2)c2ccc(-c3ccc(C(F)(F)F)cc3)cc12  remaining binding (binding, competition with immobilised ligand; 1 µM): 100%
CC1CCCN1c1nccc(-c2cnn3ncccc23)n1 (stereo not drawn)  remaining binding (binding; 1 µM): 100%
COc1cnc(Nc2cccc(S(N)(=O)=O)c2)nc1N1CCN(c2ccccc2)CC1  remaining binding (binding, competition with immobilised ligand; 1 µM): 94%
Cc1cnn2ncc(-c3ccnc(N(C)C)n3)c2c1  remaining binding (binding; 1 µM): 82%
c1cncc(-c2cccc(Nc3nccc(NC4CCCCC4)n3)c2)c1  remaining binding (binding, competition with immobilised ligand; 10 µM): 64%
C=CC(=O)N1CCC(C(=O)NCC(=O)N2CCN(c3nc(-c4cnc(N)nc4C(F)F)nc(N4CCOCC4)n3)CC2)CC1  remaining binding (binding, competition with immobilised ligand; 1 µM): 56%
O=C(c1ccc(Nc2nccc(-c3cc4ccccc4s3)n2)cc1)N1CCC(N2CCCC2)CC1  remaining binding (binding, competition with immobilised ligand; 1 µM): 79%
COc1cnc(Nc2cccc(S(N)(=O)=O)c2)nc1N1CCN(c2ccccc2)C(=O)C1  remaining binding (binding, competition with immobilised ligand; 1 µM): 71%
O=C(c1ccc(Nc2ncc(Cl)c(-c3cc4ccccc4s3)n2)cc1)N1CCC(N2CCCC2)CC1  remaining binding (binding, competition with immobilised ligand; 1 µM): 37%
NS(=O)(=O)c1cc(NC(=O)Cc2ccccc2)ccc1Oc1cccc(Cl)c1  remaining binding (cell-free assay, competition with immobilised ligand; 1 µM): 69%
c1cnn2ncc(-c3ccnc(N4CCC45COC5)n3)c2c1  remaining binding (binding; 1 µM): 66%
O=C(NC[C@@H]1[C@H]2CN(C(=O)OCc3cc(C(F)(F)F)cc(C(F)(F)F)c3)C[C@@H]12)c1ccc2[nH]nnc2c1  remaining binding (cell-free assay, competition with immobilised ligand; 1 µM): 86%
O=C(Nc1c[nH]nc1C(=O)NC1CCNCC1)c1cc(F)cc(F)c1  remaining binding (binding, competition with immobilised ligand; 1 µM): 99%
C[C@@H]1CCN(c2nccc(-c3cnn4ncccc34)n2)C1  remaining binding (binding; 1 µM): 87%
O=C(NS(=O)(=O)c1ccc(NCC2CCOCC2)c([N+](=O)[O-])c1)c1ccc(N2CCN(Cc3ccc(C(F)(F)F)cc3-c3ccc(Cl)cc3)CC2)cc1Oc1cnc2[nH]ccc2c1  remaining binding (cell-free assay, competition with immobilised ligand; 1 µM): 81%
